Reference: the EternaBench riboswitch data

Test system: MS2 coat protein
Assay: apparent Kd, MS2 coat protein; higher = weaker binding; RNA-MaP array; FMN 200 µM where present
Procedure, shortened: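 Stalled E. coli RNA polymerase transcribed the designs on Illumina sequencing-chip clusters. SNAP-549-labelled MS2 coat protein was titrated from 0.7 or 1.5 nM, doubling to 3 µM, without and then with constant ligand, in 100 mM Tris-HCl pH 7.5, 80 mM KCl, 4 mM MgCl2, BSA, DTT, yeast tRNA and Tween-20. Per-cluster binding curves were fitted to green signal normalised to red-channel RNA signal and control-cluster median Fmax. The apparent Kd is the median of the filtered fits.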

[1] = designed as: ON switch for flavin mononucleotide, no ligand
[2] = ligand present: flavin mononucleotide, designed as: ON switch for flavin mononucleotide
[3] = designed as: OFF switch for flavin mononucleotide, no ligand
[4] = ligand present: flavin mononucleotide, designed as: OFF switch for flavin mononucleotide

Sequence | apparent Kd [1] | apparent Kd [2] | apparent Kd [3] | apparent Kd [4]
UGGGUGGUCCGAGGAUAUGUCACAUGAGGAUCACCCAUGUAAAACCAAGAGACAGAAGGCGGACAUAGACGCCCAAUUGCGCUC | 30.7 nM | 5.03 nM | – | –
UAAAAGACUAGUAUGGUAACGAUCACAUGAGGAUCACCCAUGUAGGAUAUGAGCAGAAAAUCUGCUCAGAAGGACAUGCUAGUC | – | – | 5.8 nM | 9.08 nM
GACUAGGCAGGAUAUACAUGAGGAUCACCCAUGUGUCUGCGUUAAGCACGUGAAGACGGUAGAAGGGCCUUCAC | – | – | 11.6 nM | 13.5 nM
CUCGUGUAAGGAUAUACGAGUCACGGAAAUAAACCGUGAAGGUAGAAGGUACAUGAGGAUCACCCAUGUAAAAC | – | – | 40 nM | 347 nM
UUGGACGUCGUAGGAUAUGUAGGAUAUUCCUACAUGAGGAUCACCCAUGUUGACAUGGAAGAAGGUCAGAAGGACGAUGUCCAU | 344 nM | 559 nM | – | –
CGUUUGUAAGGAUAUAGCCACAUUACGAAUAAGUAGUGUGGCUAGAAGGUACAUGAGGAUCACCCAUGUAUGGG | – | – | 157 nM | 192 nM
GUGUUGUAUGUAGGAUAUGCAUACUGUUAGUAUGCAGAAGGACAUGAGGAUCACCCAUGUAUAUUAUUAUUAUAUAUCAUACAU | – | – | 21.1 nM | 36.8 nM
UAUAUAUAGUAAGGAUAUGUAUAUAGUUUAUAAACAGAAGGUACUGACAUGAGGAUCACCCAUGUUUUAGUGUGGGCAUGUAGA | – | – | 77.9 nM | 99.5 nM
CCCUAGGGAGGAUAUCCAAUAUAUGACAUGAGGAUCACCCAUGUUUCCACUCGUACCUCCGGAGAAGGCCCAUCCC | – | – | 26.3 nM | 24.5 nM
GUGGAGUAAGGAUAUACAUGAGGAUCACCCAUGUGAGGGUAUGAGAAGGGAAUGAGAGGUAGAAGGUACGAGGG | – | – | 172 nM | 107 nM
UAGAAGUCAGGAUAUCCAUGGCGGCACUUGCGUGGUGGCGUGGAGAAGGGACAUGAGGAUCACCCAUGUAAAGU | – | – | 53.3 nM | 48.5 nM
AGCGCUACGGAAUCAAGGGCAGGCAGAAGGAGCACAUGAGGAUCACCCAUGUGAUCCAGGGAUGGCUAGGAUAUGCGCGCCACG | – | – | 26.4 nM | 26.5 nM
AGAUUUGUACAUGAGGAUCACCCAUGUUAAUAGGUGGUUGUCAGAAGGCAUUAAUAGAGAUUUAAUGAGGAUAUGAAUUUACAA | 1420 nM | 1040 nM | – | –
AAUAACAGAGGAUAUACUAUUUUAUGUAUUUAUUAUUUUAAACAUGAGGAUCACCCAUGUAGAAGGCUGAUUAA | – | – | 28.1 nM | 30.4 nM
GACGGUGAUGUAGGAUAUACGCUGGAAUACAGCGUAGAAGGACAUGAGGAUCACCCAUGUAAAGUGUCUCUAAAUAACACCGUC | – | – | 21.5 nM | 47.2 nM
CAAAGGUGAGGAUAUGCAUAACUAUGACGAAAGUCAUAAACACAUGAGGAUCACCCAUGUAGAAGGCACCACAA | – | – | 23.9 nM | 18.3 nM
GGAUUACAUGAGGAUCACCCAUGUGAGGAUAUCGAUGUCCUGUAAUUCGUGCGGGACUCGAGAAGGCACUUGGA | – | – | 51.3 nM | 168 nM
ACAUGAGGAUCACCCAUGUGGAGUGAAGAAGGUGGUUACUUAAGACUCUCCCAUGUACUUAGGACUGAGGAUAUUCUAAUAUUU | 82.3 nM | 45.9 nM | – | –
UAGUAGAUCCGAGGAUAUACAAUCCGGAAACGGUACAUGAGGAUCACCCAUGUAGAAGGCGGAUCUACAGGUACUAAAGUACCC | – | – | 5.89 nM | 8.32 nM

Sequence | apparent Kd [1] | apparent Kd [2] | apparent Kd [3] | apparent Kd [4]
GCUUGUGAAGGAUAUACUGGCGGCAUGCGCUCGGCACGCGCACAUGAGGAUCACCCAUGUAGAAGGUCAAACGU | – | – | 22.4 nM | 22.8 nM
UGAUAACAUGAGGAUCACCCAUGUCAGGAUAUAAAUUGAGCUCCUUGGACGCCACCGUUUAGAAGGGACGCAUG | – | – | 23.7 nM | 22.7 nM
GCGUAAUUGAUCCUAUUUACCAACAUGAGGAUCACCCAUGUGCAGGAUAUGCUAAAGAUAGAUAAGCAGAAGGGCAUUUACCGC | – | – | 47 nM | 211 nM
CGUACCAUGUAGAAGGCAUAUCUCAAAGAGAUAUGAGGAUAUACAUGAGGAUCACCCAUGUAAAUGUACUCCAGGAAACUGGAA | – | – | 47.8 nM | 222 nM
GUAGCAUAGUCAGGAUAUUCAUAUAAUAAAUAAACAUGAGGAUCACCCAUGUGGCGAAAGCCUUGGGAGAAGGGACAAUGCUAC | 1210 nM | 90.2 nM | – | –
GCGUAAGUCACAGGAUAUCCAACAUGAGGAUCACCCAUGUAAAAGUGCCGCACUAGAAUGCGACUGGAGAAGGGUGAUUCGUCG | 50.3 nM | 27.5 nM | – | –
GCAACGCCUGACAUGAGGAUCACCCAUGUUAGAUUGUUAUGUCAGGAUAUUGUCUCGAAACGAGAUGAGAAGGGAUAUGUUGCU | 997 nM | 61.2 nM | – | –
UUUUAACAUGAGGAUCACCCAUGUGAGGAUAUCGAAAUUUAUAUUUAUAUUAAUAUAUCGAGAAGGCACAUUUU | – | – | 99 nM | 144 nM
AAGUUUGUACGAGGAUAUCAAUUGUUUCUAAAUUCAACAUGAGGAUCACCCAUGUAACAAUGGAGUGAGAAGGCGUGUGGGCAA | 214 nM | 203 nM | – | –
CUUUAGUGAGGAUAUGUGGCUUCGAUCGUGAGAUCGAGGCUACAGAAGGCACAUGAGGAUCACCCAUGUUUCUU | – | – | 17.2 nM | 81 nM
GGAUAGGACAGAGGAUAUACGUGCUAGAGAUACGAGCAAAAUUUCCUCACAUGAGGAUCACCCAUGUAGAAGGCUGUCCUAUCG | – | – | 32.5 nM | 578 nM
AACAUGUGAGGAUAUUGAUUGGAGACGUGGAGACCGCUAAUUAAGAAGGUACAUGAGGAUCACCCAUGUCCCAU | – | – | 215 nM | 231 nM
UGAAUGUGAGGAUAUGGUGAGUAGUGCCUGAGCGCUGCUCACCAGAAGGCACAUGAGGAUCACCCAUGUACUUG | – | – | 66.9 nM | 215 nM
GCACUCAAGUUAGGAUAUGGACCAGAAACUGGUCCAGAAGGAACAUGGGAACAUGAGGAUCACCCAUGUUCCAGAAACGAGUGC | 840 nM | 186 nM | – | –
AGCCAAGCAGGAUAUGCACGUAAUAACAUGAGGAUCACCCAUGUGACCGAUUUAUGUUCUGCAGAAGGGCUUGGAA | – | – | 60.3 nM | 63.5 nM
GGCGGAGACGUUAACAUGAGGAUCACCCAUGUCGAAGGAGAUGAGGAUAUCGCAUACGAUGUAUGUGAGAAGGCAUGGUCUGCC | 30 nM | 10.6 nM | – | –
ACUAAACGAGGAUAUACUGACAGGCCUCAGGCAUACAUCAAACAUGAGGAUCACCCAUGUAGAAGGCGUAAACU | – | – | 32.8 nM | 32.8 nM
GGAACUCAUGUAGGAUAUGCAUGGCGAAGCUACGCAGAAGGACAUGAGGAUCACCCAUGUUCUAGCGUCUGAGUACAGAUGCAA | – | – | 126 nM | 178 nM
GGUGCGUAUGUGAGGAUAUGCUGGUCCUUGGAUCAGCAGAAGGCACAUGAGGAUCACCCAUGUGGUGUCGUACA | – | – | 347 nM | 40.1 nM

Sequence | apparent Kd [1] | apparent Kd [2] | apparent Kd [3] | apparent Kd [4]
GGUACUCAAAGAGUACCAAUACGAACAUGAGGAUCACCCAUGUAGGAUAUAAAACCGCCGGAGUAUUAGAAGGACAUGUGCCUA | – | – | 11.5 nM | 10.5 nM
AGGAGGUUAGGAUAUGCUGCUCGUCACUUGCGUGAUGAGUAGCAGAAGGGACAUGAGGAUCACCCAUGUAAAAA | – | – | 48.5 nM | 28.1 nM
UCAUGCAUAGCGAUAUGAUCGAGAGAUCAUGUCGCUAAAUUUAGAAGGACAUGAGGAUCACCCAUGUAGGAUAUGGGAGCAUGA | 43 nM | 11 nM | – | –
GGCACACAUGAGGAUCACCCAUGUGAGGAUAUGGUGCGAUCGUCGAAAGACGAUAGCACCAGAAGGCACAUGCC | – | – | 18.2 nM | 39.5 nM
AAAAAGGUAGGAUAUACGAGGAGAAAUAAUAAAUAAAUAAAACAUGAGGAUCACCCAUGUAGAAGGACCAAAAA | – | – | 26.1 nM | 26.8 nM
CCGGGCGGUUUGCCCACACUGUCACAGGAUAUGCCCAAAACAUGAGGAUCACCCAUGUCAAAUACGCAGAAGGGUGAUCGGAAA | 55.8 nM | 37 nM | – | –
GGAUCCAUCACAGGAUAUGCUGGACUUUGUCCAGCAGAAGGGUGAACAUGAGGAUCACCCAUGUAAAAGGAUCCUAUAUUUAAU | 124 nM | 24.9 nM | – | –
GUAGGACAUGAGGAUCACCCAUGUGGGAGGGAACGAGGAUAUGUGAAAGGAUUGAAGAGGACAGAAGGCGUGGAGG | 44.4 nM | 35.3 nM | – | –
UCUACGCGAAUCAAGAUGGAUAGCACAUGAGGAUCACCCAUGUAGGAUAUGCUACACAAAGUGUAGCAGAAGGACAAGCGUAGA | – | – | 26.5 nM | 38.3 nM
GGAGCCGGUACUGAGGAUAUUCAUAUUAAAACAUGAGGAUCACCCAUGUAGGCCAGAAGGCCUUGGGAGAAGGCGGACCAGCUCG | 463 nM | 32.8 nM | – | –
UAAGUCUAAUGAGGAUAUCGUUAUCAAAGAUAAUGAGAAGGCAUACAAUCAUGAGGACAUGAGGAUCACCCAUGUUGUGACCAU | 40.9 nM | 17.6 nM | – | –
GUGGUCAGACAUGAGGAUCACCCAUGUGGAAUAAAUAAGGUACAGGAUAUCUAAUAUAGGAUAUAAGAGAAGGGUAGGUUGGUG | 75.4 nM | 78.4 nM | – | –
GCGUUGUACGAGAAGGCCAAUACAUGAGGAUCACCCAUGUUAAGUUGUUUUGGAGGAUAUCGAUCACCUACAAUAAUGCAACGC | – | – | 6.83 nM | 5.9 nM
UUUUAAUAAUAGAAGGAGGACUUCAUGAGGAUCACCCAUGUGUUAGUACUUAGGAUAUGUAAUAACAUGAGGAUCACCCAUGUC | 44 nM | 42.4 nM | – | –
AAGAAGUCAGGAUAUGCAUGGCGGGACUUGCGUCGUGGCGUGCAGAAGGGACAUGAGGAUCACCCAUGUAAAGA | – | – | 49.4 nM | 41.7 nM
AAAAAACAUGAGGAUCACCCAUGUCAGGAUAUCCUAAAAAAAAAAAAAAAAAAAAAAAGGAGAAGGGACAUAAA | – | – | 119 nM | 309 nM
AGAAACCGAGGAUAUACAUGAGGAUCACCCAUGUCAAGCGGCAUCUACCGAACCUUCUGUAGAAGGCGGAAAAC | – | – | 19.9 nM | 22.9 nM
UAUUCUAGAUAGGAUAUACUUUUUUUUUUUUUCGUAGAAGGAUCUACAUGAGGAUCACCCAUGUUUUCAGCAGU | – | – | 44.5 nM | 38.4 nM
